Measured values gathered from unrelated publications.
Each line is one published result; the experiments were not run side by side.
Read-out: microbial growth

Structure (SMILES) | organism | technique | strain | time | MIC
CC(C)Oc1c(NC(=O)c2ccc(NC(=O)[C@H](CC(N)=O)NC(=O)c3ccc(NC(=O)c4ccc(C#N)cc4)cc3)cc2)ccc(C(=O)Nc2ccc(C(=O)O)cc2)c1O | Proteus vulgaris |  | DSM2140 |  | 0.25 µg/mL
NC[C@H]1O[C@H](O[C@H]2[C@H](O)[C@@H](O[C@H]3O[C@H](CO)[C@@H](O)[C@H](N)[C@H]3O)[C@H](N)C[C@@H]2N)[C@H](O)[C@@H](O)[C@@H]1O | Listeria monocytogenes |  | ATCC19115 |  | > 128 µg/mL
OC(CN1CCOCC1)(Cn1cncn1)c1ccc(F)cc1F (centres unmarked) | Nakaseomyces glabratus | broth dilution | ATCC2001 | 48 h | 31.3 µg/mL
CCCCCCC/C=C/C(=O)N1C(=O)/C(=C(\O)c2ccc(O)cc2)C(=O)C1CC(C)C (centres unmarked) | Proteus vulgaris |  | ATCC33420 |  | > 200 µg/mL
CC(C)Oc1c(NC(=O)c2ccc(NC(=O)[C@H](CC(N)=O)NC(=O)c3ccc(NC(=O)c4ccc(C#N)s4)cc3)cc2)ccc(C(=O)Nc2ccc(C(=O)O)cc2)c1O | Proteus vulgaris |  | DSM2140 |  | 0.06 µg/mL
O=C(CCCCCCCC[P+](c1ccccc1)(c1ccccc1)c1ccccc1)Nc1ccc(O)c(O)c1.[Br-] | Cryptococcus neoformans | broth dilution | ATCC208821 | 24 h | > 32 µg/mL
CCCCCCC/C=C/C(=O)N1C(=O)/C(=C(/C)O)C(=O)C1Cc1ccc(OC(C)(C)C)cc1 (centres unmarked) | Proteus vulgaris |  | ATCC33420 |  | > 200 µg/mL
O=C(Nc1ccc2c(c1)OC(F)(F)O2)Nc1ccc(Cl)c(C(F)(F)F)c1 | Listeria monocytogenes |  |  |  | 0.3 µM
CCCCC(=O)N1C(=O)/C(=C(/C)O)C(=O)C1CC(C)C (centres unmarked) | Proteus vulgaris |  | ATCC33420 |  | > 200 µg/mL
CCCCCCCCCCCN1CCN(CC(O)(Cn2cncn2)c2ccc(F)cc2F)CC1 (centres unmarked) | Nakaseomyces glabratus | broth dilution | ATCC2001 | 48 h | 3.9 µg/mL
C/C(=C\c1ccc(C#N)cc1)C(=O)Nc1ccc(C(=O)N[C@@H](CC(N)=O)C(=O)Nc2ccc(C(=O)Nc3ccc(C(=O)Nc4ccc(C(=O)O)cc4)c(O)c3OC(C)C)cc2)cc1 | Proteus vulgaris |  | DSM2140 |  | ≤ 0.03 µg/mL
CCCCCCC/C=C/C(=O)N1C(=O)/C(=C(/C)O)C(=O)C1CCCCN (centres unmarked) | Proteus vulgaris |  | ATCC33420 |  | > 200 µg/mL
CCCCCCCCCCCCCCSC[C@@H]1O[C@@H](O[C@@H]2[C@@H](O)[C@H](O[C@@H]3O[C@@H](CN)[C@H](O)[C@@H](O)[C@@H]3N)[C@@H](N)C[C@H]2N)[C@@H](O)[C@H](N)[C@H]1O | Listeria monocytogenes |  | ATCC19115 |  | 0.5 to 1 µg/mL
C/C(=C\c1ccc(O)cc1)C(=O)Nc1ccc(C(=O)N[C@@H](CC(N)=O)C(=O)Nc2ccc(C(=O)Nc3ccc(C(=O)Nc4ccc(C(=O)O)cc4)c(O)c3OC(C)C)cc2)cc1 | Proteus vulgaris |  | DSM2140 |  | 0.125 µg/mL
O=C(Cc1cc(O)c(O)c(O)c1)NCCCCCCCC[P+](c1ccccc1)(c1ccccc1)c1ccccc1.[Br-] | Cryptococcus neoformans | broth dilution | ATCC208821 | 24 h | > 32 µg/mL
CCCCCCC/C=C/C(=O)N1C(=O)/C(=C(\O)CCCC)C(=O)C1CC(C)C (centres unmarked) | Proteus vulgaris |  | ATCC33420 |  | > 200 µg/mL
CO[C@@H](C(N)=O)[C@H](NC(=O)c1ccc(NC(=O)c2ccc(C#N)cc2)cc1)C(=O)Nc1ccc(C(=O)Nc2ccc(C(=O)Nc3ccc(C(=O)O)cc3)c(O)c2OC(C)C)cc1 | Proteus vulgaris |  | DSM2140 |  | 0.125 µg/mL
